biological target: Toll-like receptor 4/MD-2 (Homo sapiens, UniProt O00206+Q9Y6Y9); assay: Activation of TLR4/MD2 (unknown origin) expressed in HEK293 cells co-expressing CD14 assessed as induction of MyD88-dependent NF-kappaB activity after 24 hrs by NF-kappaB SEAP reporter gene assay; assay type: cell-based; conditions: hek293, 24 h
How it was run: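 HEK293 cells stably transfected with human TLR4, MD-2, CD14 and an NF-κB-inducible promoter driving secreted embryonic alkaline phosphatase (SEAP). Compounds formulated at 2 mg/mL in 2% aq. glycerol (stock), applied as a dose response for 24 h. Read-out was relative SEAP activity in cell culture supernatants.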

Chain of Toll-like receptor 4/MD-2 (O00206 whole entry): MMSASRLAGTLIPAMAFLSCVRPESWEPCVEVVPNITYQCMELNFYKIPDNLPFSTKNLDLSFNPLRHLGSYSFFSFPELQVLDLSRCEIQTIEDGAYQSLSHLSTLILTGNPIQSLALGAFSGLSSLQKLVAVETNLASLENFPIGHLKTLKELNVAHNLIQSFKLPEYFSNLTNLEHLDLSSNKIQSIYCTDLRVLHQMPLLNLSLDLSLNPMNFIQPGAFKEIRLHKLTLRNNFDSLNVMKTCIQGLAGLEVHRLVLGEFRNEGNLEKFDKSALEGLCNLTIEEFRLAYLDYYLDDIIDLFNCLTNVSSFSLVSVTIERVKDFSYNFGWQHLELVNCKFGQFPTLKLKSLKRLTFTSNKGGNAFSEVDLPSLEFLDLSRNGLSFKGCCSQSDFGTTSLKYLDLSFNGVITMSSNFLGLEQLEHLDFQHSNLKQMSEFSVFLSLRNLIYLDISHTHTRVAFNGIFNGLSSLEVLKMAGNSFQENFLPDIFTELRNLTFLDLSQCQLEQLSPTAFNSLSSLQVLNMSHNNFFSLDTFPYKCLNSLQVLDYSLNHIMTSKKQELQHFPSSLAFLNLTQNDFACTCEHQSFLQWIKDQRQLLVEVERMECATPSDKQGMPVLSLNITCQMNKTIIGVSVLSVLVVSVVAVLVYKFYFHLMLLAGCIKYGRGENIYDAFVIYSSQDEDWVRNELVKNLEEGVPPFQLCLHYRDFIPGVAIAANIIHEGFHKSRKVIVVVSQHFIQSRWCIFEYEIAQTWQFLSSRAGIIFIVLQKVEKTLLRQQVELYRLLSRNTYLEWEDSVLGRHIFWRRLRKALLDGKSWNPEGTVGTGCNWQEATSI
Chain of Toll-like receptor 4/MD-2 (Q9Y6Y9 whole entry): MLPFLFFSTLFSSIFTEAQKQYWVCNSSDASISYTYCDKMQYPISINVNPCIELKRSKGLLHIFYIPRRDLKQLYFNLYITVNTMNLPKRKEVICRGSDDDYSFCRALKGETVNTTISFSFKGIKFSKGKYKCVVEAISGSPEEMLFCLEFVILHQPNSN

| SMILES | Activity |
| --- | --- |
| CCCCCCCCCCC[C@H](CC(=O)N[C@H]1[C@H](OC[C@@H](NC(=O)C[C@@H](CCCCCCCCCCC)OC(=O)CCCCCCCCC)C(=O)O)O[C@H](CO)[C@@H](OP(=O)(O)O)[C@@H]1OC(=O)C[C@@H](CCCCCCCCCCC)OC(=O)CCCCCCCCC)OC(=O)CCCCCCCCC | Toxic |
| CCCCCCCCCCC[C@H](CC(=O)N[C@H]1[C@H](OC[C@H](NC(=O)C[C@@H](CCCCCCCCCCC)OCCCCCCCCCC)C(=O)O)O[C@H](CO)[C@@H](OP(=O)(O)O)[C@@H]1OC(=O)C[C@@H](CCCCCCCCCCC)OCCCCCCCCCC)OCCCCCCCCCC | Toxic |
| CCCCCCCCCCC[C@H](CC(=O)N[C@H]1[C@H](OC[C@H](NC(=O)C[C@@H](CCCCCCCCCCC)OC(=O)CCCCCCCCC)C(=O)O)O[C@H](CO)[C@@H](OP(=O)(O)O)[C@@H]1OC(=O)C[C@@H](CCCCCCCCCCC)OC(=O)CCCCCCCCC)OC(=O)CCCCCCCCC | Toxic |
| CCCCCCCCCCC[C@H](CC(=O)O[C@@H]1[C@@H](NC(=O)C[C@@H](CCCCCCCCCCC)OC(=O)CCCCCCCCC)[C@H](OC[C@@H](NC(=O)C[C@@H](CCCCCCCCCCC)OC(=O)CCCCCCCCC)C(=O)O)O[C@H](CO)[C@H]1OP(=O)(O)O)OCCCCCCCCCC | Toxic |
| CCCCCCCCCCC[C@H](CC(=O)N[C@H](CO[C@@H]1O[C@H](CO)[C@@H](OP(=O)(O)O)[C@H](OC(=O)C[C@@H](CCCCCCCCCCC)OC(=O)CCCCCCCCC)[C@H]1NC(=O)C[C@@H](CCCCCCCCCCC)OC(=O)CCCCCCCCC)C(=O)O)OCCCCCCCCCC | Non-toxic |
| CCCCCCCCCCC[C@H](CC(=O)N[C@H](CO[C@@H]1O[C@H](CO)[C@@H](OP(=O)(O)O)[C@H](OC(=O)C[C@@H](CCCCCCCCCCC)OCCCCCCCCCC)[C@H]1NC(=O)C[C@@H](CCCCCCCCCCC)OC(=O)CCCCCCCCC)C(=O)O)OCCCCCCCCCC | Toxic |
| CCCCCCCCCCC[C@H](CC(=O)N[C@H]1[C@H](OC[C@@H](NC(=O)C[C@@H](CCCCCCCCCCC)OC(=O)CCCCCCCCC)C(=O)O)O[C@H](CO)[C@@H](OP(=O)(O)O)[C@@H]1OC(=O)C[C@@H](CCCCCCCCCCC)OC(=O)CCCCCCCCC)OCCCCCCCCCC | Non-toxic |
| CCCCCCCCCCC[C@H](CC(=O)N[C@H]1[C@H](OC[C@@H](NC(=O)C[C@@H](CCCCCCCCCCC)OCCCCCCCCCC)C(=O)O)O[C@H](CO)[C@@H](OP(=O)(O)O)[C@@H]1OC(=O)C[C@@H](CCCCCCCCCCC)OCCCCCCCCCC)OCCCCCCCCCC | Non-toxic |
| CCCCCCCCCCC[C@H](CC(=O)N[C@H]1[C@H](OC[C@@H](NC(=O)C[C@@H](CCCCCCCCCCC)OC(=O)CCCCCCCCC)C(=O)O)O[C@H](CO)[C@@H](OP(=O)(O)O)[C@@H]1OC(=O)C[C@@H](CCCCCCCCCCC)OCCCCCCCCCC)OCCCCCCCCCC | Toxic |
| CCCCCCCCCCC[C@H](CC(=O)N[C@H]1[C@H](OC[C@@H](NC(=O)C[C@@H](CCCCCCCCCCC)OCCCCCCCCCC)C(=O)O)O[C@H](CO)[C@@H](OP(=O)(O)O)[C@@H]1OC(=O)C[C@@H](CCCCCCCCCCC)OC(=O)CCCCCCCCC)OCCCCCCCCCC | Non-toxic |
| CCCCCCCCCCCCCC(=O)O[C@H](CCCCCCCCCCC)CC(=O)N[C@H]1[C@H](OC[C@H](NC(=O)C[C@@H](CCCCCCCCCCC)OC(=O)CCCCCCCCCCCCC)C(=O)O)O[C@H](CO)[C@@H](OP(=O)(O)O)[C@@H]1OC(=O)C[C@@H](CCCCCCCCCCC)OC(=O)CCCCCCCCCCCCC | Non-toxic |
